# High-throughput results from PubChem BioAssay.
# Only some compounds are listed: those with a hit (about 1.4% of all), similar ones and a draw of the others.
# CASP6 VEID inh: caspase-6 (human) enzyme inhibition; purified caspase-6, Z-VEID-R110 cleavage fluorescence; inhibition, % at 12.5 µM; actives 0.53% (n = 350,000);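 active = mean inhibition across replicates at least about 35%, with every replicate also reaching that limit, limit read from the data; inconclusive = only one of the two criteria met; inactive = neither criterion met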;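 note: 0% = median of neutral control wells and 100% = no fluorescence left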
# Target sequence (P55212 24-179 limits assumed): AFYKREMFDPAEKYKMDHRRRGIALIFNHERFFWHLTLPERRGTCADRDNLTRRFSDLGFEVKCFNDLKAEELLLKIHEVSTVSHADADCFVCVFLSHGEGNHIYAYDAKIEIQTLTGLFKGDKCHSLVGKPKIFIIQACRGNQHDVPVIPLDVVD
# Target sequence (P55212 194-293 limits assumed): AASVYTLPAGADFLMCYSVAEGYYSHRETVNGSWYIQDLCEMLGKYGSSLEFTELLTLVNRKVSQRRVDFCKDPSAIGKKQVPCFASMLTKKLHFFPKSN
# Vif imaging: blocks HIV Vif function; HEK293T cells, Vif self-association by quenched fluorescence, imaging, 24 h; inhibition, % at 7.49 µM; actives 0.35% (n = 340,000); AID 602346; in the data active = inhibition above about 50%, passing the limit was not always enough; inconclusive = no clear call, values can overlap the other calls; inactive = below about 31%
# Myeloid diff 2: myeloid differentiation induction. ER-HoxA9 myeloid progenitors, lysozyme-GFP differentiation, flow cytometry. calls only at 10 µM. actives 1% (n = 360,000). AID 624256;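 active = normalized GFP-positive differentiation at or above the plate's own cutoff, the solvent-only control mean plus 3 SD; inconclusive = no clear call, values can overlap the other calls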;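 note: cells exposed to compound for four days before flow analysis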
# T cell HTS: T cell immune modulators affecting CD8 T cell-vesicle binding; 2C CD8+ T cell-vesicle binding, flow cytometry; stronger effect = lower value; response (vesicle binding), % at 7 µM; actives 0.068% (n = 330,000); AID 2052;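 active = response, share of CD8 T cells binding vesicles, and their 90th percentile fluorescence all below set limits, cut at about 80% in these data, passing the limit was not always enough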;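 note: values below 100% mean blocked vesicle binding to the CD8+ T cells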
#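 Also added: QL9-peptide-loaded Drosophila micro-vesicles bearing Ld, ICAM-1 and B7-1; Test system: purified 2C TCR transgenic mouse naive CD8+ T cells; Measured by: cytometric PE anti-B7-1 and Alexa647 anti-CD8 signals after 1% paraformaldehyde fixation; Timing: binding step 1.5 h, 37 °C, antibody labelling 20 min, ice.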
# An asterisk follows results filed as active; i = inactive; ? = inconclusive; . = no result given; + = active, no number.
SMILES,CASP6 VEID inh,Vif imaging,Myeloid diff 2,T cell HTS
Cc1ccc(C)c(N2CCN(C(=O)CCS(=O)(=O)c3ccc4c(c3)NC(=O)CO4)CC2)c1,70.6*,-1.7,i,421.2
O=C(COc1cccc(Cl)c1)Nc1cc(S(=O)(=O)N2CCOCC2)ccc1N1CCOCC1,0.4,-0.8,+,451.6
O=C(O)CSCC(=O)Nc1ccccc1SCCS(=O)(=O)c1ccc(Cl)cc1,1.0,-5.0,+,229.1
C[C@H](CO)N1C[C@H](C)[C@@H](CN(C)C(=O)C2CCC2)Oc2ncc(-c3ccc(F)cc3)cc2C1=O,-2.9,.,.,.
COC/C=C/C1=CC2=CC(=O)C(C)(OC(=O)C3CCCC3)C(=O)C2=CO1 (configuration not stated),35.5*,.,i,560.8
CCC(C)N=Cc1c(Nc2ccccc2)nc2c(C)cccn2c1=O (configuration not stated),5.2,-5.3,i,282.9
NS(=O)(=O)c1ccc(NC(=O)CCCCC(=O)Nc2ccc(S(N)(=O)=O)cc2)cc1,0.6,8.1,i,188.2
CCN(CC(=O)Nc1ccccc1C(F)(F)F)C(=O)c1ccc2c(=O)n3c(nc2c1)CCC3,-127.6,16.4,+,198.6
O=c1cc(-c2ccc(O)c(O)c2)oc2cc(O)c([C@@H]3O[C@H](CO)[C@@H](O)[C@H](O)[C@H]3O)c(O)c12,5.8,-3.7,i,418.1
CCCCCCN1C=C/C(=C\C=C(C#N)C#N)c2ccccc21,-1.8,5.0,+,568.5
COc1cc(NCCCCCCN)c2ncccc2c1OC,85.0*,4.6,i,.
CCCSc1ccc([C@@H]2[C@@H]3C(=O)N(C)C(=O)[C@@H]3[C@]3(C(=O)OC)CCCCN23)cc1OC,3.3,-2.2,i,684.1
C[C@@H]1CN([C@H](C)CO)C(=O)c2cccc(NC(=O)NC3CCCCC3)c2O[C@H]1CN(C)S(C)(=O)=O,0.3,.,.,.
C(=N\Nc1nncc2ccccc12)/c1ccccc1,-0.4,10.5,i,415.6
CCC(=O)Nc1ccc2c(c1)C(=O)N(C)C[C@H](OC)[C@@H](C)CN(C(=O)c1ccc(F)cc1)[C@@H](C)CO2,0.8,.,.,.
CCCc1c(NC(=O)Nc2ccc(F)cc2)cnn1-c1ccc(Cl)cc1,-4.0,-5.6,+,414.1
CN(C)S(=O)(=O)c1cccc(C(=O)NC2CCCc3ccccc32)c1 (configuration not stated),.,10.4,i,219.0
O=C1Nc2ccccc2C12OCC1(CO2)COC2(OC1)C(=O)Nc1ccccc12 (configuration not stated),.,-5.5,i,188.1
O=C(NCCN1CCOCC1)c1ccccc1Cl,-2.3,0.4,i,229.4
O=C1C(NS(=O)(=O)c2cccs2)=C(N2CCOCC2)C(=O)c2ccccc21,7.1,-2.7,i,467.1
COc1ccc(S(=O)(=O)N(C)C[C@H]2Oc3ccc(NC(=O)C4CC4)cc3CC(=O)N([C@H](C)CO)C[C@H]2C)cc1,0.8,.,.,.
C/C=C/c1ccc([C@H]2[C@@H](CO)N(CC3CCCC3)[C@H]2CNC(C)=O)cc1,0.0,.,.,.
Cc1ccccc1CSc1ccc2nnc(-c3ccccn3)n2n1,-3.2,i,+,822.6
CC(C1SC(=S)NC1=O)C1SC(=S)NC1=O (configuration not stated),68.2*,-2.5,i,.
COc1cc(S(=O)(=O)N(Cc2ccco2)C2CCCC2)ccc1-n1cnnn1,-1.2,5.4,i,745.0
SMILES,CASP6 VEID inh,Vif imaging,Myeloid diff 2,T cell HTS
Clc1ccc(C(Cn2ccnc2)OCc2c(Cl)cccc2Cl)c(Cl)c1 (configuration not stated),6.5,4.3,+,663.2
Cn1nc(-c2ccc(Cl)cc2)c2cc(C(=O)NCCCN3CCCC3)sc21,-12.4,2.1,+,341.6
C[C@H]1CN([C@@H](C)CO)C(=O)c2cccc(NS(=O)(=O)c3ccc(F)cc3)c2O[C@H]1CN(C)C(=O)Nc1cccc2ccccc12,2.7,.,.,.
O=C(NNC1=C(C(=O)C(F)(F)F)CCC1)c1ccccc1O,.,0.7,i,221.6
COc1cccc(NC(=S)/C(=C(\[O-])c2ccc(C)c([N+](=O)[O-])c2)[n+]2ccccc2)c1,.,-8.1,+,420.7
CCOc1ccc(S(=O)(=O)Nc2cc(SCC(=O)O)c(O)c3ccccc23)cc1,87.6*,-2.6,i,150.0
COc1ccc(C2CC(C)(c3ccc(OC)cc3OC)Nc3ccccc3N2)c(OC)c1 (configuration not stated),1.3,6.8,i,66.2*
CCN1CCN(C2=C(NS(=O)(=O)c3ccccc3)C(=O)c3ccccc3C2=O)CC1,47.7*,-1.7,?,353.0
CCOC(=O)c1cc(-c2ccccc2)sc1NC(=O)COC(=O)c1cccc(S(N)(=O)=O)c1,1.0,55.2*,i,179.7
COC(=O)C1CCN(C(=O)COC(=O)c2cc(-c3ccccc3)nc3ccc(OC)cc23)CC1,.,-7.8,+,122.9
CCCNC(=O)COc1ccc2c(=O)c(Oc3ccccc3F)coc2c1,-0.4,-17.0,i,433.6
Cn1c(SCC(=O)c2cc(Cl)c(Cl)s2)nnc1-c1ccco1,51.5*,1.2,i,552.4
C[C@@H]1CN([C@H](C)CO)C(=O)Cc2cc(NC(=O)Nc3cccc4ccccc34)ccc2O[C@@H]1CN(C)Cc1ccc2c(c1)OCO2,0.7,.,.,.
CN(C)c1ccccc1-c1cc(NC=O)c2ncc(-c3cccc(C(F)(F)F)c3)n2c1,-3.2,.,+,.
O=C(COc1cc(Cl)c(Cl)cc1Cl)NCCN1CCOCC1,.,.,+,252.2
NNC(=O)c1cc2c(N3CCC(Cc4ccccc4)CC3)ncnc2s1,-1.0,-13.4,+,213.0
CO[C@@H]1CN(C)C(=O)c2ccc(NC(=O)c3ccc(F)cc3)cc2OC[C@@H](C)NC[C@@H]1C,0.0,.,.,.
CCCNC(=O)N1CC2(CN(CC3CCOCC3)C2)c2c([nH]c3cc(OC)ccc23)[C@H]1CO,-0.7,.,.,.
CCOc1ccc(-c2c(C(=O)N/N=C/c3ccc(OC)cc3)nnn2-c2nonc2N)cc1,.,5.8,i,7.5*
Cc1cccc(NC(=O)CSc2nc(C)nc3c2c(=O)n(C)c(=O)n3C)c1,-9.2,-0.5,i,.
CCOc1ccc2nc(NC(=O)c3ccc(OCC4CCCO4)cc3)sc2c1 (configuration not stated),-0.9,-11.3,+,90.9
O=C(NCCO)Nc1ccc(Cl)cc1,-1.4,-0.6,i,111.4
C[C@@H]1CN([C@H](C)CO)C(=O)c2cccc(NS(=O)(=O)c3cn(C)cn3)c2O[C@H]1CN(C)C(=O)NC1CCCCC1,0.2,.,.,.
N#Cc1cc2ccccc2nc1SCC(=O)Nc1ccccc1N1CCOCC1,.,-9.0,i,107.3
Cc1nn(C)c(NC(=O)c2ccc(Cl)cc2Cl)c1Br,-0.5,-4.2,+,508.3
CC(C)c1ccc(OCc2cccc(C(=O)N/N=C/c3cccnc3)c2)cc1,7.4,2.4,+,294.9
O=C(Cc1ccncc1)Nc1ccc2c(c1)[C@@H]1C[C@H](CC(=O)N3CCCCC3)O[C@@H](CO)[C@@H]1O2,-0.6,.,.,.
CCS(=O)(=O)N1C[C@@H](C)[C@H](OC)CN(C)C(=O)c2ccc(NC(=O)Nc3ccccc3Cl)cc2OC[C@H]1C,-0.5,.,.,.
O=C(N[C@@H]1CC[C@@H](CCNC(=O)C2CC2)O[C@H]1CO)c1ccncc1,0.2,.,.,.
